We go through 167 variants from the RNAGym collection of RNA variant scans (doi:10.1126/science.aae0568).

This sample holds only a part of the variants without activity.

The labels stand for the following.
B1: tRNA (parent)
chain: GUUCCGUUGGCGUAAUGGUAACGCGUCUCCCUCCUAAGGAGAAGACUGCGGGUUCGAGUCCCGUACGGAACG

The variants in this series derive from B1. In words: yeast fitness relative to wild type (ratio to wild type); higher = fitter; tRNA-Arg(CCU), competitive growth, 37 C, YPD. The method, boiled down:
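Variants of the tRNA-Arg(CCU) gene, chemically synthesised with a 3% per-site mutation rate at 69 sites, were placed at the native genomic locus in Saccharomyces cerevisiae. The pooled strains were competed in YPD at 37°C for 24 hours in six parallel replicates. Gene amplicons from the start population and from each end population were read by 100-nucleotide paired-end sequencing. Darwinian fitness relative to wild type came from changes in genotype frequencies; genotypes needed ≥ 100 starting reads, and estimates < 0.5 were set to 0.5.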
On to C5A U19A C62A, for which the yeast fitness was no more than 0.5.
For C5U G38C C60U, the yeast fitness was no more than 0.5.
For A20C C31A, the yeast fitness turned out to be 0.79.
In the case of C30U U35A A69U it was no more than 0.5; in that of G6C U7C C27U, no more than 0.5.
As for U7A C11G A36U A57C, the yeast fitness was no more than 0.5.
For C30A A43G G50C, the yeast fitness was determined as 0.767.
In the case of U13C A70C it was 1.09.
The same measure for G10A C62U: 0.843.
The same measure for C4A U47C: 0.773; for G6A A36U C66U: 0.536.
U3A U7C: the yeast fitness amounted to 0.839.
C33G G41A A42G C46G: the yeast fitness was no more than 0.5.
Take A14G G39A: the yeast fitness is 0.751.
The same measure for A45C C62U: 0.842; for C4U A20G A45U C49U C61U C62G A69C: no more than 0.5; for U19G U32G G51C A57U: no more than 0.5.
In the case of U8C C27G A42G it was no more than 0.5; in that of C5A A20U C29A, no more than 0.5.
In the case of A40C C49G it was 0.804.
With G39A G63A, the yeast fitness worked out at 0.945.
In the case of C27G C30U U32C G51C U64A it was no more than 0.5; in that of U8A C27A A37U G67U, 0.612; in that of C5G U8A, 0.641.
In the case of A40C G67A it was 0.846; in that of A14C A15C U16C C27U C29A C34G G50C, no more than 0.5.
The same measure for C11G C22U U53C G68C: 0.521; for G9C C30G A57U C60G: 0.533.
Take U7G U35A C49G C60A: the yeast fitness is no more than 0.5.
For C11U A45U C66A, the yeast fitness was 0.659.
With C24A C60U, the yeast fitness was found to be 0.543.
The same measure for A43C G63U: 0.638; for G12A C24A A36U A69C: 0.599.
For the variant C5U A20C U32C A40U G50A G52A, the yeast fitness is no more than 0.5.
The same measure for G17A C22G C27A: 0.579; for A15C C30A: 0.666.
The same measure for U2G G10A A15U A21C G25C: no more than 0.5; for C49U A57G: 0.865.
The same measure for C4U U26G: 0.912; for U2C G9C U13C A20C: no more than 0.5.
As to U8C G12A A21C, the yeast fitness was no more than 0.5.
On to A15U U47C C49G C55U A65U, for which the yeast fitness is 0.531.
The same measure for C29U G39U C49G: no more than 0.5; for G44C C60U A70G: no more than 0.5.
In the case of G12C A42G A45G it was 0.627.
The same measure for U3A G38A: 0.787; for U35C A40U A42G U47C: 0.601.
Take G6A U8C U19A U53C: the yeast fitness was no more than 0.5.
Turning to G23A C27G C55G, the yeast fitness was no more than 0.5.
G12C G25A: the yeast fitness came to 0.848.
In the case of C4G U59C it was 0.771.
Regarding G17C C46U G68A, the yeast fitness is no more than 0.5.
In the case of C11U C31U G39C A40U it was 0.544.
The same measure for G12A A21C A70U: 0.563.
The same measure for C30U A43G G51C: no more than 0.5.
In the case of C22G C31G G67A, the yeast fitness turned out to be 0.615.
As for G25C G50A C62G, the yeast fitness was 0.897.
For the variant C11A A36G A43U, the yeast fitness is no more than 0.5.
For the variant U32A U64A G67A, the yeast fitness is no more than 0.5.
As to C24G C49G G50C, the yeast fitness was no more than 0.5.
In the case of G9C G12A A57C, the yeast fitness was found to be 0.541.
In the case of U19A C27G C31U A69U it was no more than 0.5.
For the variant A40C C55A, the yeast fitness worked out at 0.556.
As for C5G U8A A42C G48C, the yeast fitness was no more than 0.5.
In the case of C27G C29A C61U it was no more than 0.5; in that of G52C U59A, 0.598; in that of U7A G9C G17C C29G C33G G41C C66U, no more than 0.5.
The same measure for U8A C27A G68C: no more than 0.5.
The same measure for U3A U7A A43C G56A: no more than 0.5.
With C4A A65G, the yeast fitness turned out to be 0.946.
The same measure for G6C C11U A15G A21U C30G G44A G52A: 0.791.
With G48A C55U, the yeast fitness was 0.661.
In the case of C27U U35G A40C A57C G67U it was 0.612.
For C5A C27G U47C A70U, the yeast fitness was found to be 0.578.
For the variant U3A C34A A69G, the yeast fitness was no more than 0.5.
As to A20C C24G C27U C31G U54C A65C, the yeast fitness is no more than 0.5.
The same measure for G10A C11A G38A G52C C61A: no more than 0.5; for G6A G48C: 0.884; for C5A A36C A69C: 0.539.
The same measure for G58A A70U: 0.955.
In the case of A45C C60G it was 0.603.
On to A21U C24U A37U G51U, for which the yeast fitness is no more than 0.5.
In the case of A42C U53A U54C U64A it was no more than 0.5.
Turning to U8A G25A C29G A37C, the yeast fitness was 0.646.
C11U G68C: the yeast fitness worked out at 0.814.
C5A G39A U47A C55U G67A A69G: the yeast fitness is no more than 0.5.
The same measure for A37C U53C U64A: 0.679.
Consider G6C A45G G58A, for which the yeast fitness is 0.607.
As for A20C A21C C27U C46A, the yeast fitness worked out at 0.6.
The same measure for U28G A40U: 0.843; for A15C G48A U64G: 0.593.
For U7A A14G C31U G39C A40C A45U G68C, the yeast fitness was determined as 0.555.
On to C29G U35C C55G A57G, for which the yeast fitness was no more than 0.5.
The same measure for C5G C34A G50C: no more than 0.5.
The same measure for U19C U47A A57C: no more than 0.5; for C27U A45U G52A: 0.63; for A43C G44A U59A: 0.593.
The same measure for A15U G63C C66G: no more than 0.5.
Consider C4G U26A A57G, for which the yeast fitness was no more than 0.5.
In the case of U8C A15U G25A C34G G58C it was no more than 0.5.
The same measure for U16G G41A A69U: 0.527; for A14G A43G G52C U53C G63C: no more than 0.5.
The same measure for U3A C31U A40C U64A: no more than 0.5; for C29G C33G U35G G44A G67A: no more than 0.5; for U26A C29A C31G A65C: 0.566.
Take C30A G38C: the yeast fitness was found to be 0.851.
Consider C31U U59A, for which the yeast fitness amounted to 0.771.
As to U8C G9A C22G U32G G51C U64A C66U A69C, the yeast fitness is no more than 0.5.
In the case of U13A G52A it was 0.643; in that of C5A C27G A57C, no more than 0.5; in that of U13G A42C, 1.
The same measure for A21C G38A G58C: 0.503.
As to G23A C62U A65C, the yeast fitness amounted to 0.582.
The same measure for U3A C27A C29G A65G: no more than 0.5.
The same measure for G6A A14G A42G: 0.549.
The same measure for G12C G18C A45G: no more than 0.5.
Take A21C A42U A45U: the yeast fitness was 0.646.
With C33A U35C C46U C49U G52C C61U C66U, the yeast fitness was no more than 0.5.
The same measure for U2G G18A C27A C30U: no more than 0.5; for U2C G23C C31G C33U A42G G52C G58C: no more than 0.5.
Consider G6A A15C U16C, for which the yeast fitness was no more than 0.5.
The same measure for C29G C33U: no more than 0.5; for C4A C30G: 0.661.
The same measure for U16C G17C G38C C46U G58C: 0.64.
The same measure for C5A U28C U35C C66U: no more than 0.5.
On to U7C C34U C49A G56C C62A A65C, for which the yeast fitness was no more than 0.5.
The same measure for C11G U28A A65U A69U: no more than 0.5; for G12A C27G C34U A43C A57U G58A C62G: no more than 0.5.
In the case of A21G C27G it was 0.562.
The same measure for U26C A45G A69U: 0.647; for C11G A36C U47C C49U A69C: no more than 0.5.
For C4A A14G U26A, the yeast fitness is no more than 0.5.
In the case of C29G G48C U59A it was no more than 0.5; in that of G17A C29U C34A, no more than 0.5.
In the case of U35A U53C it was no more than 0.5; in that of C27G C49A A70U, no more than 0.5; in that of C5U A37G C62G G68C, no more than 0.5.
In the case of C11U U13C A20C C22G it was no more than 0.5; in that of U7C A37G C49A, no more than 0.5.
Regarding U2G C30U U32C C55G, the yeast fitness was no more than 0.5.
The same measure for C24A C27A U28A C55G: no more than 0.5; for C4U A43G: 1; for G6A C46G G51A: 0.637.
The same measure for U16G A57G C62G C66U: 0.517; for G6A C11U A43U C62G C66A A69C: no more than 0.5.
For the variant C30A C61U, the yeast fitness stood at 0.767.
Turning to U2C U7C U19C C34U G52A U59A, the yeast fitness is no more than 0.5.
As for U3G C33U A42G A57U C61A, the yeast fitness is no more than 0.5.
In the case of C29U C49U C55G G58A it was no more than 0.5.
In the case of A21G C61G C62U it was no more than 0.5.
In the case of A15U C30U A37G U59A it was no more than 0.5.
For the variant C11G C24U U28C A42G C60U C62G, the yeast fitness is no more than 0.5.
In the case of U8G C24U C29G C31A A45G C61U A65C G67A G68A it was no more than 0.5.
In the case of A15U C24U A37U U54G it was no more than 0.5; in that of A15C G50A C60G U64G, no more than 0.5; in that of U16A A37G A40C U47G, no more than 0.5.
The same measure for C11U U13G U19A C22G G25A A65C: no more than 0.5; for U7G C27G A40U C49G: no more than 0.5; for U26A C30U C31U A37C G48A: no more than 0.5.
As to U3C G12A C24A A36U C61U G67U, the yeast fitness turned out to be 0.55.
In the case of U7C C30U C34A C46U G58A A65U it was no more than 0.5; in that of U3G G44A G67C, no more than 0.5; in that of G50C G51C, 0.522.
The same measure for C30A A57C C60G: no more than 0.5.
In the case of U8C A36G G39C C49U U54G it was no more than 0.5.
On to U26C G68C, for which the yeast fitness came out at 0.936.
In the case of C5A U26A G56A A65G it was 0.565.
